From publication PMC3656968 (Journal of medicinal chemistry, 2013)
Where two headings read alike, the source gives them in different places. Marks after values point to notes of the source that are not given here.

Columns and labels:
[1] = target: T1, human serum albumin (HSA) (Homo sapiens, UniProt P02768); experiment: Ultrafiltration assay of binding to HSA; details: for % bound to 4.5% HSA: 0.1 mM probe, 4.5% w/v HSA in 50 mM HEPES, ultrafiltration; for binding to HSA on average: average of the diastereoisomers Gd(6a) and Gd(6b), 0.1 mM, 4.5% w/v HSA
T1 sequence (P02768 25-609): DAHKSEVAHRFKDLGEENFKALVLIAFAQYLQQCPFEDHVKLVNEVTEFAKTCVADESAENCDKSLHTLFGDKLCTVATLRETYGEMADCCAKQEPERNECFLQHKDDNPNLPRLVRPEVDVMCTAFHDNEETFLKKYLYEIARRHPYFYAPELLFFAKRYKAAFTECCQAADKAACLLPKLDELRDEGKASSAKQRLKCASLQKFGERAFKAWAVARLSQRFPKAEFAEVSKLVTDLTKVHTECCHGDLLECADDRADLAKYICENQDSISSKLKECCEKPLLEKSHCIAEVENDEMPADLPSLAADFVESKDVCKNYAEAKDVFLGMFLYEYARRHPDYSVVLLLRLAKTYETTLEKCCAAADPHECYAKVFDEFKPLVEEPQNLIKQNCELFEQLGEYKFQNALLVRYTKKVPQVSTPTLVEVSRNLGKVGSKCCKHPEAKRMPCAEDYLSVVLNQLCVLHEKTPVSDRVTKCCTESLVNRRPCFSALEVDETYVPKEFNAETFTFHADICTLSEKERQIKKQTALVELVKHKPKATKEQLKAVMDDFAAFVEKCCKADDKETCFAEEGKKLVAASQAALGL
Summary of the method: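 Complex at a constant 0.1 mM (50 mM HEPES, concentration by ICP-MS) with 4.5% w/v HSA, ultrafiltered through a 5000 MW cutoff membrane. Compared against the filtrate of an HSA-free solution. Unbound and total Gd measured directly by ICP-MS, and binding given as percent bound to HSA. Error estimated at ±10%.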

[2] = Relaxivity in HEPES buffer in the absence of HSA; type: physicochemical; details: 50 mM HEPES buffer pH 7.4, 37 °C
Summary of the method: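 Complex solid redissolved in 50 mM HEPES and filtered, with Gd concentration set by ICP-MS. Longitudinal relaxation (1/T1) measured at 0.47 and 1.41 T without HSA at 0.05-0.4 mM complex, in 50 mM HEPES pH 7.4 at 37 °C. r1 taken as slope of 1/T1 versus Gd concentration (mM). Error estimated at ±10% of value.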

[3] = target: T1, human serum albumin (HSA); experiment: Relaxivity in the presence of 4.5% w/v HSA; details: 50 mM HEPES buffer pH 7.4, 37 °C
Summary of the method: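 Complex in 50 mM HEPES with 4.5% w/v HSA, pH 7.4, 37 °C, with Gd content quantified by ICP-MS. 1/T1 recorded at 0.47 and 1.41 T across several complex concentrations. Observed relaxivity is the slope of 1/T1 against Gd concentration (mM). Estimated error is ±10% of the measured value.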

[4] = target: T1, human serum albumin (HSA); details: 0.1 mM probe, 4.5% w/v HSA; cited from earlier work
[5] = target: T1, human serum albumin (HSA); experiment: T1 weighted MR image of samples with or without HSA; details: 0.1 mM compound, with or without 4.5 % w/v HSA
Summary of the method: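 Samples of 0.1 mM compound, with or without 4.5% w/v HSA, imaged side by side with a T1-weighted sequence (TR/TE/flip angle 25 ms/4.7 ms/70°). Signal intensity read for each sample.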

[6] = absence of HSA, cited from earlier work
[7] = target: T1, human serum albumin (HSA); details: cited from earlier work

| Structure (SMILES) | % bound to 4.5% HSA [1] | binding to HSA on average [1] | r1^free ([2]; 0.47T) | r1^free ([2]; 1.41T) | r1^obs 4.5% HSA ([3]; 0.47T) | r1^obs 4.5% HSA ([3]; 1.41T) | % bound to 4.5% HSA [4] | signal / contrast in T1 weighted image with versus without HSA [5] | r1^free ([6]; 0.47T) | r1^free ([6]; 1.41T) | r1^obs 4.5% HSA ([7]; 0.47T) | r1^obs 4.5% HSA ([7]; 1.41T) |
| --- | --- | --- | --- | --- | --- | --- | --- | --- | --- | --- | --- | --- |
| C[C@H](NC(=O)C(CN1CCN(CC(=O)O)CCN(CC(=O)O)CCN(CC(=O)O)CC1)NC(=O)C(N)Cc1cc(I)c(O)c(I)c1)c1ccccc1 (single isomer, unassigned) [Gd(6a)] | 34% | 37% | 7.1 mM⁻¹ s⁻¹ | 6.6 mM⁻¹ s⁻¹ | 18.5 mM⁻¹ s⁻¹ | 10.9 mM⁻¹ s⁻¹ |  |  |  |  |  |  |
| NC(Cc1cc(I)c(O)c(I)c1)C(=O)NC(CN1CCN(CC(=O)O)CCN(CC(=O)O)CCN(CC(=O)O)CC1)C(=O)O (stereo not drawn) [Gd(4), 2,2′,2″-(10-(2-(2-amino-3-(4-hydroxy-3,5-diiodophenyl)propanamido)-2-carboxyethyl)-1,4,7,10-tetraazacyclododecane-1,4,7-triyl)triacetic acid] | 20% |  | 6.1 mM⁻¹ s⁻¹ | 5.8 mM⁻¹ s⁻¹ | 23.7 mM⁻¹ s⁻¹ | 17.4 mM⁻¹ s⁻¹ |  |  |  |  |  |  |
| COC(=O)CNC(=O)C(CN1CCN(CC(=O)O)CCN(CC(=O)O)CCN(CC(=O)O)CC1)NC(=O)C(N)Cc1cc(I)c(O)c(I)c1 (stereo not drawn) [Gd(5), 2,2′,2″-(10-(2-(2-amino-3-(4-hydroxy-3,5-diiodophenyl)propanamido)-3-((2-methoxy-2-oxoethyl)amino)-3-oxopropyl)-1,4,7,10-tetraazacy-clododecane-1,4,7-triyl)triacetic acid] | 25% |  | 6.9 mM⁻¹ s⁻¹ | 6.3 mM⁻¹ s⁻¹ | 20.9 mM⁻¹ s⁻¹ | 16.7 mM⁻¹ s⁻¹ |  |  |  |  |  |  |
| C[C@H](NC(=O)C(CN1CCN(CC(=O)O)CCN(CC(=O)O)CCN(CC(=O)O)CC1)NC(=O)C(N)Cc1cc(I)c(O)c(I)c1)c1ccccc1 (single isomer, unassigned) [Gd(6b)] | 39% | 37% | 6.8 mM⁻¹ s⁻¹ | 6.1 mM⁻¹ s⁻¹ | 18.4 mM⁻¹ s⁻¹ | 11.7 mM⁻¹ s⁻¹ |  |  |  |  |  |  |
| C[C@H](NC(=O)C(N)CN1CCN(CC(=O)O)CCN(CC(=O)O)CCN(CC(=O)O)CC1)c1ccccc1 (stereo partly drawn) [Gd(2), 2,2′,2″-(10-(2-amino-3-oxo-3-(((S)-1-phenylethyl)amino)propyl)-1,4,7,10-tetraazacyclododecane-1,4,7-triyl)triacetic acid] | 7% |  | 4.8 mM⁻¹ s⁻¹ | 3.9 mM⁻¹ s⁻¹ | 7.1 mM⁻¹ s⁻¹ | 5.9 mM⁻¹ s⁻¹ |  |  |  |  |  |  |
| O=C([O-])CN(CCN(CC(=O)[O-])C[C@H](COP(=O)([O-])OC1CCC(c2ccccc2)(c2ccccc2)CC1)N(CC(=O)[O-])CC(=O)[O-])CC(=O)[O-].[Gd+3].[H+].[H+].[H+] [MS-325, gadofosveset] |  |  |  |  |  |  | 88% ^a | increased signal in presence of HSA | 6.6 ^a mM^−1s^−1 | 5.5 ^a mM^−1s^−1 | 42 ^a mM^−1s^−1 | 23.8 ^a mM^−1s^−1 |
